In ChEMBL document CHEMBL1123422, “1-Ethyl-7-[3-[(ethylamino)methyl]-1-pyrrolidinyl]-6,8-difluoro-1,4- dihydro-4-oxo-3-quinoline-carboxylic acid. New quinolone antibacterial with potent gram-positive activity” (1986):
In brackets after ≈: the same amount, converted by molar mass.

Columns and labels:
Klebsiella pneumoniae [1] = assay: (§1) Compound was tested for inhibition of the gram-negative organism Klebsiella pneumoniae MGH-2; format: functional
Procedure, shortened: (§2)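 MICs read in standard microdilution (microtitration) format against a panel of 10 bacterial organisms; values in µg/mL.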

Enterococcus faecalis [2] = assay: (§3) Compound was tested for inhibition of the […] organism Streptococcus faecalis MGH-2; format: functional; procedure, shortened: as §2
Streptococcus pyogenes [3] = assay: (§4) Compound was tested for inhibition of the […] organism Streptococcus pyogenes C203.; format: functional; procedure, shortened: as §2
Mus musculus [4] = assay: Compound was evaluated for protective dose against the […] UC-76 lethal infection following po administration in mouse; format: functional; settings: read-out: PD50
Procedure, shortened: (§5)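 Acute lethal systemic infection in female Charles River CD-1 mice (18–22 g), challenged intraperitoneally with an estimated 100 median lethal dose in 5% hog gastric mucin. Single doses in a twofold rising series were given with the challenge, sc as aqueous solution or po by gavage in 5% gum acacia. PD50 (mg/kg) was estimated by log probit from survival of eight mice per dose.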

Escherichia coli [5] = assay: (§6) Compound was tested for inhibition of the gram-negative organism Escherichia coli vogel; format: functional; procedure, shortened: as §2
Providencia rettgeri [6] = assay: (§7) Compound was tested for inhibition of the gram-negative organism Providencia rettgeri H1771; format: functional; procedure, shortened: as §2
Escherichia coli [7] = assay: (§8) Compound was tested for inhibition of the gram-negative organism Escherichia coli H560; format: functional; procedure, shortened: as §2
Staphylococcus aureus [8] = assay: (§9) Compound was tested for inhibition of the […] organism […] UC-76.; format: functional; procedure, shortened: as §2
Mus musculus [9] = assay: Compound was evaluated for protective dose against the […] UC-76 lethal infection following sc administration in mouse; format: functional; settings: read-out: PD50; procedure, shortened: as §5
Pseudomonas aeruginosa [10] = assay: (§10) Compound was tested for inhibition of the gram-negative organism Pseudomonas aeruginosa UI-18; format: functional; procedure, shortened: as §2
Streptococcus pneumoniae [11] = assay: (§11) Compound was tested for inhibition of the […] organism Streptococcus pneumoniae SV-1; format: functional; procedure, shortened: as §2
[12] = target: DNA gyrase (Escherichia coli) (UniProt P0AES6+P0AES4); assay: Inhibition of DNA gyrase of Escherichia coli H560 cells
Procedure, shortened: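 DNA gyrase purified from Escherichia coli H560 cells. Cleavage assay: drug-gyrase-DNA complex denatured, converting closed circular DNA to linear DNA. Linear DNA resolved by gel electrophoresis and stained with ethidium bromide. Value is the minimum drug concentration (µg/mL) giving linear DNA at an intensity relative to oxolinic acid at 10 µg/mL. Aqueous drug stocks made up in 0.1 N NaOH or KOH.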

Staphylococcus aureus [13] = assay: (§12) Compound was tested for inhibition of the […] organism […] H228.; format: functional; procedure, shortened: as §2
Mus musculus [14] = assay: Compound was evaluated for protective dose against the Escherichia coli vogel lethal infection following peroral administration in mouse; format: functional; settings: po, read-out: PD50; procedure, shortened: as §5
Enterobacter cloacae = assay: Compound was tested for inhibition of the gram-negative organism […] HA 2646; format: functional
Mus musculus [15] = assay: Compound was evaluated for protective dose against the Escherichia coli vogel lethal infection following sc administration in mouse; format: functional; settings: read-out: PD50; procedure, shortened: as §5
Mus musculus [16] = assay: Compound was evaluated for protective dose against Streptococcus pneumoniae SV-1 lethal infection following sc administration; format: functional; settings: read-out: PD50
Procedure, shortened: (§13)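 Female Charles River CD-1 mice (18–22 g) were challenged intraperitoneally with an estimated 100 median lethal dose in tryptic soy broth. Single doses, in a twofold rising series, were given at the same time as challenge: subcutaneously as aqueous solution, or orally by gavage in 5% gum acacia. Survival in groups of eight mice per dose gave PD50 (mg/kg) by log probit.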

Mus musculus [17] = assay: Compound was evaluated for protective dose against the Streptococcus pneumoniae SV-1 lethal infection following po administration; format: functional; settings: read-out: PD50; procedure, shortened: as §13
Providencia rettgeri [18] = assay: as §7; format: functional; remark: listed apart in the source
Streptococcus pneumoniae [19] = assay: as §11; format: functional; remark: listed apart in the source
Staphylococcus aureus [20] = assay: as §9; format: functional; remark: listed apart in the source
Escherichia coli [21] = assay: Compound was tested for inhibition of target enzyme DNA gyrase obtained from Escherichia coli H560 cells; format: functional
Procedure, shortened: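 Gyrase isolated from E. coli H560 cells. Drug-gyrase-DNA complex denatured, and closed circular DNA converted to linear DNA. Linear DNA resolved by gel electrophoresis and stained with ethidium bromide. Value is the minimum drug concentration (µg/mL) giving linear DNA at an intensity relative to oxolinic acid at 10 µg/mL. Aqueous drug stocks made in 0.1 N NaOH or KOH.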

Staphylococcus aureus [22] = assay: as §12; format: functional; remark: listed apart in the source
Escherichia coli [23] = assay: as §8; format: functional; remark: listed apart in the source
Pseudomonas aeruginosa [24] = assay: as §10; format: functional; remark: listed apart in the source
Streptococcus pyogenes [25] = assay: as §4; format: functional; remark: listed apart in the source
Klebsiella pneumoniae [26] = assay: as §1; format: functional; remark: listed apart in the source
Escherichia coli [27] = assay: as §6; format: functional; remark: listed apart in the source
Enterococcus faecalis [28] = assay: as §3; format: functional; remark: listed apart in the source

SMILES	MIC (Klebsiella pneumoniae [1]) [µg/mL]	MIC (Enterococcus faecalis [2]) [µg/mL]	MIC (Streptococcus pyogenes [3]) [µg/mL]	ED50 (Mus musculus [4]) [mg/kg]	MIC (Escherichia coli [5]) [µg/mL]	MIC (Providencia rettgeri [6]) [µg/mL]	MIC (Escherichia coli [7]) [µg/mL]	MIC (Staphylococcus aureus [8]) [µg/mL]	ED50 (Mus musculus [9]) [mg/kg]	MIC (Pseudomonas aeruginosa [10]) [µg/mL]	MIC (Streptococcus pneumoniae [11]) [µg/mL]	Min concentration [12] [µg/mL]	MIC (Staphylococcus aureus [13]) [µg/mL]	ED50 (Mus musculus [14]) [mg/kg]	MIC (Enterobacter cloacae) [µg/mL]	ED50 (Mus musculus [15]) [mg/kg]	ED50 (Mus musculus [16]) [mg/kg]	ED50 (Mus musculus [17]) [mg/kg]	other results
CCn1cc(C(=O)O)c(=O)c2cc(F)c(N3CCC(CN)C3)cc21 (stereo not given)	3.1 (≈ 9.3 µM)	0.8 (≈ 2.4 µM)	0.2 (≈ 0.6 µM)	> 50	0.8 (≈ 2.4 µM)	6.3 (≈ 18.9 µM)	0.4 (≈ 1.2 µM)	0.05 (≈ 0.15 µM)	6	1.6 (≈ 4.8 µM)	0.2 (≈ 0.6 µM)	3	1.6 (≈ 4.8 µM)	> 100	1.6 (≈ 4.8 µM)	25			
CCn1cc(C(=O)O)c(=O)c2cc(F)c(N3CCC(CNC)C3)cc21 (stereo not given)	1.6 (≈ 4.61 µM)	1.6 (≈ 4.61 µM)	0.1 (≈ 0.288 µM)	> 50	0.2 (≈ 0.576 µM)	6.3 (≈ 18.1 µM)	0.2 (≈ 0.576 µM)	0.013 (≈ 0.0374 µM)	8	1.6 (≈ 4.61 µM)	0.2 (≈ 0.576 µM)		0.8 (≈ 2.3 µM)	> 100	1.6 (≈ 4.61 µM)	18	> 25	> 100	
CCn1cc(C(=O)O)c(=O)c2cc(F)c(N3CCC(CN)C3)c(F)c21 (stereo not given)	0.4 (≈ 1.14 µM)	0.1 (≈ 0.285 µM)	0.1 (≈ 0.285 µM)		0.1 (≈ 0.285 µM)	0.4 (≈ 1.14 µM)	0.1 (≈ 0.285 µM)	0.1 (≈ 0.285 µM)		0.8 (≈ 2.28 µM)	0.2 (≈ 0.569 µM)	0.5	0.1 (≈ 0.285 µM)	90	0.2 (≈ 0.569 µM)	1.2	5	100	
CCNCC1CCN(c2cc3c(cc2F)c(=O)c(C(=O)O)cn3CC)C1 (stereo not given)	0.4 (≈ 1.11 µM)	0.2 (≈ 0.553 µM)	0.1 (≈ 0.277 µM)	35	0.1 (≈ 0.277 µM)	1.6 (≈ 4.43 µM)	0.1 (≈ 0.277 µM)	0.05 (≈ 0.138 µM)	3	1.6 (≈ 4.43 µM)	0.2 (≈ 0.553 µM)	2.5	0.2 (≈ 0.553 µM)	> 100	0.2 (≈ 0.553 µM)	15			
CCn1cc(C(=O)O)c(=O)c2cc(F)c(N3CCC(CNC)C3)c(F)c21 (stereo not given)	0.8 (≈ 2.19 µM)	0.1 (≈ 0.274 µM)	0.1 (≈ 0.274 µM)		0.4 (≈ 1.09 µM)	0.8 (≈ 2.19 µM)	0.2 (≈ 0.547 µM)	0.1 (≈ 0.274 µM)		1.6 (≈ 4.38 µM)	0.1 (≈ 0.274 µM)	0.5	0.2 (≈ 0.547 µM)	6.9	0.4 (≈ 1.09 µM)	1.9	11	37	
CNn1cc(C(=O)O)c(=O)c2cc(F)c(N3CCN(C)CC3)cc21 [AMIFLOXACIN]	0.2 (≈ 0.598 µM)	3.1 (≈ 9.27 µM)	12.5 (≈ 37.4 µM)		0.1 (≈ 0.299 µM)	0.2 (≈ 0.598 µM)	0.025 (≈ 0.0748 µM)	0.4 (≈ 1.2 µM)		0.8 (≈ 2.39 µM)	12.5 (≈ 37.4 µM)		1.6 (≈ 4.79 µM)	4.5		1	> 25	> 100	
O=C(O)c1cn(C2CC2)c2cc(N3CCNCC3)c(F)cc2c1=O [CIPROFLOXACIN]	0.1 (≈ 0.302 µM)	0.8 (≈ 2.41 µM)	0.8 (≈ 2.41 µM)	9.5		0.1 (≈ 0.302 µM)	0.025 (≈ 0.0754 µM)	0.2 (≈ 0.604 µM)	3	0.4 (≈ 1.21 µM)		0.5	3.1 (≈ 9.36 µM)	1.2		0.25	18	> 100	
CCn1cc(C(=O)O)c(=O)c2cc(F)c(N3CCNCC3)nc21 [ENOXACIN]	0.2 (≈ 0.624 µM)	3.1 (≈ 9.68 µM)	12.5 (≈ 39 µM)	12	0.2 (≈ 0.624 µM)	0.1 (≈ 0.312 µM)	0.1 (≈ 0.312 µM)	0.4 (≈ 1.25 µM)	10	1.6 (≈ 4.99 µM)		5	1.6 (≈ 4.99 µM)	3	0.2 (≈ 0.624 µM)	2	> 100	> 200	
CCNCC1CCN(c2c(F)cc3c(=O)c(C(=O)O)cn(CC)c3c2F)C1 (stereo not given) [MERAFLOXACIN]	0.2 (≈ 0.527 µM)	0.1 (≈ 0.264 µM)	0.1 (≈ 0.264 µM)	2.8	0.1 (≈ 0.264 µM)	0.4 (≈ 1.05 µM)	0.1 (≈ 0.264 µM)	0.05 (≈ 0.132 µM)	1.6	1.6 (≈ 4.22 µM)	0.1 (≈ 0.264 µM)	2.5	0.1 (≈ 0.264 µM)	12	0.2 (≈ 0.527 µM)	1.7	4.4	20	
CCn1cc(C(=O)O)c(=O)c2ccc(C)nc21 [NALIDIXIC ACID]	6.3 (≈ 27.1 µM)	> 100	> 100	> 100	3.1 (≈ 13.3 µM)	6.3 (≈ 27.1 µM)	6.3 (≈ 27.1 µM)	25 (≈ 108 µM)	> 100	> 100		50	100 (≈ 431 µM)	45	6.3 (≈ 27.1 µM)	26	> 100	> 100	
CCn1cc(C(=O)O)c(=O)c2cc(F)c(N3CCNCC3)cc21 [NORFLOXACIN]				23					15					4	0.1 (≈ 0.313 µM)	1	> 100	150	MIC (Providencia rettgeri [18]): 0.025 µg/mL (≈ 0.0783 µM); MIC (Streptococcus pneumoniae [19]): 1.6 µg/mL (≈ 5.01 µM); MIC (Staphylococcus aureus [20]): 0.05 µg/mL (≈ 0.157 µM); MIC (Escherichia coli [21]): 1 µg/mL (≈ 3.13 µM); MIC (Staphylococcus aureus [22]): 0.8 µg/mL (≈ 2.51 µM); MIC (Escherichia coli [23]): 0.1 µg/mL (≈ 0.313 µM); MIC (Pseudomonas aeruginosa [24]): 0.2 µg/mL (≈ 0.626 µM); MIC (Streptococcus pyogenes [25]): 0.8 µg/mL (≈ 2.51 µM); MIC (Klebsiella pneumoniae [26]): 0.05 µg/mL (≈ 0.157 µM); MIC (Escherichia coli [27]): 0.025 µg/mL (≈ 0.0783 µM); MIC (Enterococcus faecalis [28]): 1.6 µg/mL (≈ 5.01 µM)
CC1COc2c(N3CCN(C)CC3)c(F)cc3c(=O)c(C(=O)O)cn1c23 (stereo not given) [OFLOXACIN]	0.1 (≈ 0.277 µM)	0.8 (≈ 2.21 µM)	0.8 (≈ 2.21 µM)	11	0.1 (≈ 0.277 µM)	0.2 (≈ 0.553 µM)		0.1 (≈ 0.277 µM)	5	0.4 (≈ 1.11 µM)		5		2	0.1 (≈ 0.277 µM)	0.8	38	68	
CCn1cc(C(=O)O)c(=O)c2cc3c(cc21)OCO3 [OXOLINIC ACID]	0.2 (≈ 0.766 µM)	12.5 (≈ 47.9 µM)	> 100	> 100	0.2 (≈ 0.766 µM)	0.1 (≈ 0.383 µM)	0.2 (≈ 0.766 µM)	0.8 (≈ 3.06 µM)	63	6.3 (≈ 24.1 µM)		10	1.6 (≈ 6.12 µM)	17	0.4 (≈ 1.53 µM)	9			
CCn1cc(C(=O)O)c(=O)c2cc(F)c(N3CCN(C)CC3)cc21 [PEFLOXACIN]	0.05 (≈ 0.15 µM)	0.8 (≈ 2.4 µM)	0.8 (≈ 2.4 µM)	9.5	0.025 (≈ 0.075 µM)	0.05 (≈ 0.15 µM)	0.1 (≈ 0.3 µM)	0.1 (≈ 0.3 µM)	3.7	0.4 (≈ 1.2 µM)			0.2 (≈ 0.6 µM)	2.8		1.6	96	200	
